Laboratory results as given in ChEMBL document CHEMBL4190252, “Synthesis, antitumor activity and CDK1 inhibiton of new thiazole nortopsentin analogues” (Eur J Med Chem, 2017).

Target: Cyclin-dependent kinase 1/cyclin B1 (Homo sapiens, UniProt P06493)
Assay: Inhibition of recombinant human full length His-tagged CDK1/cyclin B expressed in baculovirus expression system after 60 mins in presence of omnia peptide substrate by fluorescence based assay
Procedure, shortened: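 Recombinant human CDK1/cyclin B in kinase buffer with Omnia peptide substrate, ATP and DTT, with inhibitor at 0.1–10 µM. Reactions ran for 60 min at 30 °C, with fluorescence read at ex 360/em 485 nm. Initial velocity came from the RFU-versus-time slope and was plotted against concentration for a dose-response IC50 fit. Values are mean±SD of two determinations.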

Chain of Cyclin-dependent kinase 1/cyclin B1 (P06493 whole entry): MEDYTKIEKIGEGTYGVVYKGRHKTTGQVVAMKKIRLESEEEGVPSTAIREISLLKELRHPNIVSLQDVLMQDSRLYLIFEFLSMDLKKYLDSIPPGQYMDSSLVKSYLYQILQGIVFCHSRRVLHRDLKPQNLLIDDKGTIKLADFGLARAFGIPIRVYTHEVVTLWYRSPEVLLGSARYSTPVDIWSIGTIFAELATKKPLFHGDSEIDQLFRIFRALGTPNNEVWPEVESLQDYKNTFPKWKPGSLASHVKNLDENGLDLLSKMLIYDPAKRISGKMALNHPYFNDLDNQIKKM
Chain of Cyclin-dependent kinase 1/cyclin B1 (P14635 whole entry, further chain): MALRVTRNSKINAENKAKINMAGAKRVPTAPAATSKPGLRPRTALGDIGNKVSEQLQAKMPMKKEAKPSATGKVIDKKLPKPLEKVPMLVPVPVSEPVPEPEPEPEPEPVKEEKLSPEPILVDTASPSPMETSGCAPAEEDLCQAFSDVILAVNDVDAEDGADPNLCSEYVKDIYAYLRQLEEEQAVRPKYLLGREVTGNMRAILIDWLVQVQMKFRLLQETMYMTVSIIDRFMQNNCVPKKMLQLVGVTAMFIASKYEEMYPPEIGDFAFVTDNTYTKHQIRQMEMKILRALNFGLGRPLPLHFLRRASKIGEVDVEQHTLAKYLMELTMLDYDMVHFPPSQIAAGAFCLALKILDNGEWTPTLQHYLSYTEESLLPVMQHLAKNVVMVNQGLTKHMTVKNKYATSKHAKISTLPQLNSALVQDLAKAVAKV

Cn1cc(-c2nc(-c3cn(C)c4ncccc34)cs2)c2cc(F)ccc21
IC50: 970 nM
